OX1R antag-1 = human HCRTR1 antagonism; O43613; CHO/OX1R cells, Fluo-8 calcium fluorescence, orexin A; inhibition, % at 5 µM; hit rate 0.43% among 330,000; AID 434989;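 active = inhibition above its plate's threshold, mean inhibition of all tested compounds on the plate plus 3 SD, cut at about 37% in these data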;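 also: 0% = orexin A challenge wells and 100% = SB-334867-A antagonist wells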
CHO parental Ca = counter-screen for OX1R antagonists: effect in parental CHO cells; parental CHO-K1, ATP-induced calcium, Fluo-8 fluorescence; inhibition, % at 5.6 µM; hit rate 0.63% among 330,000;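 active = inhibition above that plate's mean sample inhibition plus 3 SD, cut at about 26% in these data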;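 also: 0% = ATP-challenged DMSO wells and 100% = DMSO wells without ATP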
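Test system: parental CHO cells; detection: calcium-sensitive Fluo-8 fluorescence; evaluation: percent inhibition of calcium signal; also added: ATP as calcium-mobilizing challenge; repeats: one well per compound; control set: ATP-challenged DMSO wells low, unchallenged DMSO wells high; compound: single nominal dose of 5.6 µM per compound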
OX1R antag-2 = blocks the human orexin 1 receptor. O43613. OX1R-expressing cells, FRET antagonist read-out. inhibition, % at 6.6 µM. hit rate 1.8% among 330,000. AID 485270; in the data active = inhibition mostly above about 38%, no sharp cut-off; inactive = mostly below about 40%;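 also: 0% = agonist challenge alone and 100% = reference antagonist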
TRPML3 ag = human mucolipin-3 channel agonism; hit rate 0.29% among 220,000; Q8TDD5; AID 1448; activation, % at 3 µM; HEK293 TRPML3-YFP, Fluo-8 calcium fluorescence; 100% = the carbachol control signal;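 active = activation above its plate's cutoff, the mean activation of the plate's test wells plus 3 SD, cut at about 12% in these data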;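 also: 0% = DMSO only wells and 100% = carbachol wells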
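system = HEK293 cells stably carrying human TRPML3-YFP | doses = one concentration, 3 µM nominal, 0.3% DMSO | timing = dye loading 1 h 37 °C then 30 min ambient, 125 s read | detection = Fluo-8 calcium dye fluorescence, ex 470-495, em 515-575 nm | benchmarks = high control carbachol 87 µM, low control DMSO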
TRPN1 ag = zebrafish TRPN1 (NompC) channel agonism; HEK293 zebrafish TRPN1-YFP, Fluo-8 calcium fluorescence; 100% = response to 87 µM carbachol; activation, % at 3 µM; hit rate 0.18% among 220,000;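 active = activation above its plate's cutoff, the mean activation of test wells on that plate plus 3 SD, cut at about 19% in these data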;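 also: 0% = DMSO alone and 100% = 87 µM carbachol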
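Material: zebrafish TRPN1-YFP in HEK293 cells. Doses: one dose of 3 µM, 0.3% DMSO. Incubation: dye 1 h 37 °C plus 30 min RT. Measured by: intracellular calcium fluorescence with Fluo-8.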
GPR7 antag = blocks human GPR7 receptor signaling. inhibition, % at 4.4 µM. AID 1861. GPR7-expressing cells, fluorescence antagonist assay. hit rate 1.1% among 290,000; in the data active = inhibition above about 16%, passing the limit was not always enough;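 also: cells stimulated with the agonist NPW; 0% = agonist with vehicle and 100% = vehicle without agonist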
Target sequence (P48145 whole entry, looked up): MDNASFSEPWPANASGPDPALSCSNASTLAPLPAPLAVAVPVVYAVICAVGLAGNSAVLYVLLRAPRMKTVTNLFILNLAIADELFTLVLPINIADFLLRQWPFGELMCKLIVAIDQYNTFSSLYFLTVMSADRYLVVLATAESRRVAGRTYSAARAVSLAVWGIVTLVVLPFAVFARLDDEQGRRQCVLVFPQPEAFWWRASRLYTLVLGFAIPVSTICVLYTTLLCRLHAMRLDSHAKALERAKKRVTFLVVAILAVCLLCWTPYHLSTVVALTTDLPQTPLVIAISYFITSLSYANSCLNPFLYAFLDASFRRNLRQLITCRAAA
Starred values were filed as active, the others as inactive; nt = no result shown. Compounds with a hit are over-represented: about 3.2% of the library has one in this group of screens.

SMILES	OX1R antag-1	CHO parental Ca	OX1R antag-2	TRPML3 ag	TRPN1 ag	GPR7 antag
C/C(Cn1nnc([N+](=O)[O-])n1)=N\NC(=O)c1ccccc1Cl	8	-9	42*	0	0	-11
COc1ccc(CN(C)C(=O)c2cc(-c3ccccc3)nc3ccc(C)cc23)c(OC)c1OC	10	-15	63*	nt	nt	4
CCN(C(=O)CN1C(=O)S/C(=C\c2ccc(F)cc2)C1=O)C1CCS(=O)(=O)C1 (stereo unspecified)	-20	-6	41*	nt	nt	6
CCN1CCN(Cc2nc3ccc([N+](=O)[O-])cc3c(=O)n2-c2ccc(OC)cc2OC)CC1	1	-15	34*	nt	nt	7
CN(C)c1ccc(C(C#N)c2ccccc2)nn1 (stereo unspecified)	-22	-14	6	1	0	-5
COCCNC(=O)C1CC(c2ccc(C(F)(F)F)cc2)=NO1 (stereo unspecified)	4	2	20	nt	nt	nt
COc1ccc(N(CC(=O)NCc2cccnc2)S(=O)(=O)c2ccccc2[N+](=O)[O-])c(OC)c1	-28	-8	10	1	0	1
CCNc1ccc(C(=O)OCC(=O)NCCN2C(=O)CSC2=O)cc1[N+](=O)[O-]	5	-8	68*	1	0	-10
N#C/C(=C\c1c[nH]c2ccc(Br)cc12)c1ccccn1	60*	-18	83*	nt	nt	4
Cc1ccc(NC(=O)[C@H](C)NC(=O)C2CCN(C(=O)[C@@H](N)C(C)C)CC2)cc1	-8	-14	2	nt	nt	-4
Cc1nn(CC(=O)NC2CCC(C)CC2)c(=O)c(C#N)c1C (stereo unspecified)	-5	-3	44*	nt	nt	nt
Cc1ccc(Nc2cc(C)nn2-c2nc(C)cc(=O)[nH]2)cc1	41*	55*	10	-2	-3	5
COc1cc([N+](=O)[O-])ccc1N1C(=O)C2C3C=CC(C4CC34)C2C1=O (stereo unspecified)	-13	-9	52	1	1	-2
CCC(OC(=O)CN1C(=O)C(=O)c2ccccc21)C(=O)Nc1ccc(S(N)(=O)=O)cc1 (stereo unspecified)	-26	-12	50*	1	1	-15
Cc1ccn2cc(C34CC5CC(CC(C5)C3)C4)nc2c1	-28	-14	-6	0	-2	0
COc1ccc(NC(=O)Nc2ccc(OC)cc2)cc1	-8	0	16	0	-1	-10
O=C(CCN1C(=O)[C@@H]2Cc3ccccc3CN2C1=O)N[C@@H](Cc1ccccc1)C(=O)O	-3	3	14	nt	nt	-6
O=[N+]([O-])c1ccc(S(=O)(=O)N2CCN(Cc3c[nH]c4ccccc34)CC2)cc1	-26	-5	49*	1	0	7
C=CCn1cc(CN2CCC(C(=O)Nc3cccc(-c4cccc(F)c4)c3)CC2)c(C)n1	-4	1	22	nt	nt	12
Cc1ccc(C(=O)Nc2cccc(NC(=O)c3cccs3)c2)c(C)c1	10	-15	64*	nt	nt	-8
COc1ccc(C)cc1NC(=O)c1ccc(NS(=O)(=O)c2cccs2)cc1	-22	-5	24	nt	nt	-1
CCCCOc1ncnc2c1[nH]c1ccc(F)cc12	39	32*	34	3	10	11
COc1ccc(NC(=O)COc2ccc(N(C)S(=O)(=O)c3ccc(Cl)cc3)cc2)cc1OC	51*	90*	45*	nt	nt	nt
O=C(CCS(=O)(=O)Cc1ccccc1)Nc1ncc([N+](=O)[O-])s1	-15	-2	49*	nt	nt	-9
O=C(CSCc1ccc(Br)cc1)NCCc1ccccc1	-25	-14	16	nt	nt	-5
SMILES	OX1R antag-1	CHO parental Ca	OX1R antag-2	TRPML3 ag	TRPN1 ag	GPR7 antag
COC(=O)CCS(=O)(=O)c1nc(-c2ccccc2)cc(C(F)(F)F)n1	-2	6	19	1	0	15
NS(=O)(=O)c1ccc(NC(=S)NCCc2ccccc2)cc1	14	5	-12	0	1	4
Cc1nn(Cc2c(F)cccc2Cl)c(C)c1NC(=O)C1CC1	-17	-6	17	0	-1	-3
COc1ccc(-c2cc(C(=O)NCCN3CCOCC3)no2)cc1OC	-9	-12	17	nt	nt	-5
COc1cccc(OC)c1C(=O)NC(=S)Nc1cc(-c2nc3ccccc3[nH]2)ccc1Cl	20	-17	74*	1	3	-19
COc1ccccc1C(=O)NC(=O)COC(=O)c1ccc([N+](=O)[O-])cc1	-16	-18	50*	nt	nt	nt
CCOC(=O)N1CCN(C(=S)NC2CCCC2)CC1	-3	-9	7	1	0	-15
CSc1cccc(NC(=O)Nc2ccc(Cl)cc2)c1	49*	81*	51*	5	18	0
CC(NC(=O)COc1ncnc2cc([N+](=O)[O-])ccc12)c1ccccc1 (stereo unspecified)	-14	-5	64*	0	1	-4
COCCNC(=O)/C(C#N)=C1\N=C(NC(=O)c2cccs2)c2ccccc21	-7	-7	42*	nt	nt	-5
Cc1c(C(=O)O)nn(-c2cccc(C(F)(F)F)c2)c(=O)c1C#N	-13	0	38	nt	nt	-10
O=C1c2cccc3cccc(c23)C(=O)N1c1nncs1	-25	-12	75*	0	-1	-5
O=c1[nH]nc(Cc2ccc(-c3cccc(Cl)c3)o2)c2ccccc12	55*	38	71*	0	0	-14
CCOc1ccc(CCNC(=O)CS(=O)Cc2nc(-c3ccc(C)cc3)oc2C)cc1OCC (stereo unspecified)	-1	-31	27	nt	nt	-9
CC1(C)C2CC=C(/C=N/NC(=O)c3ccc(O)cc3)C1C2 (stereo unspecified)	-16	-9	17	1	1	5
CCNc1nc2c(c(=O)n(C)c(=O)n2C)n1Cc1ccc(Cl)cc1	-12	36*	16	nt	nt	5
Cc1ccccc1C(C(=O)NC1CCCCC1)N(C(=O)c1ccccn1)c1cccnc1 (stereo unspecified)	-32	-14	13	1	2	3
Cc1cccc(C(=O)O/N=C2/CC3CCC2(C)C3(C)C)c1 (stereo unspecified)	-37	31*	13	0	-1	-7
COc1ccc(CNc2cc(NCCCO)c([N+](=O)[O-])c3nonc23)cc1	-12	-11	38	0	1	-6
O=c1cc2oc3cc(O)c(O)cc3c(-c3ccccc3O)c-2cc1O	nt	nt	nt	12*	18	-7
COc1ccc([C@@H]2CC=C(C(=O)O)[C@H](c3ccc(Br)cc3)N2S(=O)(=O)c2ccccc2C)cc1	-14	-19	53*	nt	nt	nt
O=C(COC(=O)CNC(=O)c1ccccc1)Nc1ccc(Cl)cc1C(F)(F)F	-30	-17	10	-1	-1	-4
